The source made the active and inactive calls. The calls are words filed in the database; no cut-off is given here. A value given as a limit tells only on which side of the number the result lay.

For one experiment, the system named is Bacillus subtilis. The experiment is described as follows: Antibacterial activity against Bacillus subtilis subsp. subtilis assessed as inhibition of microbial growth by microtiter broth dilution method. Format: functional. The method, boiled down:
(§1)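 Broth microdilution in 24-well plates. Inoculum of 10⁴ CFU/mL, 10 µL per well, in 1 mL potato dextrose broth or nutrient broth. Compound in methanol, 0–100 µg/mL. Incubated at 22–28 °C for 2–5 days and compared with a compound-free growth control. MIC is the lowest concentration showing no growth.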

For the next experiment, the system named is Saccharomyces cerevisiae. As to the kind of experiment: Antifungal activity against Saccharomyces cerevisiae assessed as inhibition of microbial growth by microtiter broth dilution method. Format: functional. The method, boiled down: as §1
For orientation: Broth dilution looks for growth in wells or tubes with falling amounts of substance.

For the next experiment, the system named is Candida albicans. As to the kind of experiment: Antifungal activity against Candida albicans assessed as inhibition of microbial growth by microtiter broth dilution method. It counts as functional. The method, boiled down: as §1
The next experiment deals with Rhizoctonia solani. As to the kind of experiment: Antifungal activity against Rhizoctonia solani assessed as inhibition of microbial growth by microtiter broth dilution method. It counts as functional. The method, boiled down: (§2)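 Spore or zoospore suspension, 10 µL, added to wells of a 24-well dish holding 1 mL potato dextrose broth or nutrient broth. Compound dissolved in methanol and tested over 0–100 µg/mL. Plates held at 22–28 °C and read after 2–5 days against an untreated inoculated control. MIC is the lowest concentration with no visible growth.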

The next experiment has as its system Sclerotinia sclerotiorum. As to the kind of experiment: Antifungal activity against Sclerotinia sclerotiorum assessed as inhibition of microbial growth by microtiter broth dilution method. Format: functional. The method, boiled down: as §2
The test system of the next experiment is Globisporangium ultimum. The experiment is described as follows: Antifungal activity against Pythium ultimum assessed as inhibition of microbial growth by microtiter broth dilution method. Format: functional. In short, it runs like this: as §2
Another experiment deals with Phytophthora capsici. As to the kind of experiment: Antifungal activity against Phytophthora capsici assessed as inhibition of microbial growth by microtiter broth dilution method. Format: functional. The method, boiled down:
as §2

The next experiment deals with Pyricularia grisea. The experiment is described as follows: Antifungal activity against Magnaporthe grisea assessed as inhibition of microbial growth by microtiter broth dilution method. It counts as functional. The method, boiled down:
(§3)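 24-well broth dilution. 10 µL of spore or cell suspension went into 1 mL potato dextrose broth or nutrient broth. Bacterial inoculum was 10⁴ CFU/mL. Compound was dissolved in methanol and tested at 0–100 μg/mL. Plates were incubated at 22–28 °C for 2–5 days against a compound-free growth control. MIC was the lowest concentration showing no growth.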

For experiment [1], the system named is Fusarium oxysporum f. sp. lycopersici. The experiment is described as follows: Antifungal activity against Fusarium oxysporum f. sp. lycopersici assessed as inhibition of microbial growth by microtiter broth dilution method. It counts as functional. In short, it runs like this: as §2
A further experiment concerns Ilyonectria destructans. As to the kind of experiment: Antifungal activity against Ilyonectria radicicola assessed as inhibition of microbial growth by microtiter broth dilution method. It counts as functional. The method, boiled down:
as §2

For experiment [2], the system named is Colletotrichum orbiculare. The experiment is described as follows: Antifungal activity against Colletotrichum orbiculare assessed as inhibition of microbial growth by microtiter broth dilution method. It counts as functional. The method, boiled down:
as §2

A further experiment relates to Botrytis cinerea. As to the kind of experiment: Antifungal activity against Botryotinia fuckeliana assessed as inhibition of microbial growth by microtiter broth dilution method. It counts as functional. The method, boiled down:
as §2

The subject of a further experiment is Cladosporium cucumerinum. As to the kind of experiment: Antifungal activity against Cladosporium cucumerinum assessed as inhibition of microbial growth by microtiter broth dilution method. It counts as functional. In short, it runs like this: as §2
A further experiment deals with Alternaria mali. The experiment is described as follows: Antifungal activity against Alternaria mali assessed as inhibition of microbial growth by microtiter broth dilution method. It counts as functional. The method, boiled down:
as §2

In experiment [3] the test system is Colletotrichum orbiculare. The experiment is described as follows: […] antifungal activity against Colletotrichum orbiculare on […] assessed as inhibition of anthracnose development at 500 ug/mL. Format: functional, organism-based.
Experiment [4] has as its system Colletotrichum orbiculare. The experiment is described as follows: […] antifungal activity against Colletotrichum orbiculare on two-leaf stage cucumber plant assessed as inhibition of anthracnose development at 100 ug/mL. Format: functional, organism-based. The method, boiled down:
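Cucumber cv. Baekrokdadaki grown at 28 ± 2 °C. Compound in methanol, diluted in 0.1% Tween 20 to 10–500 µg/mL, sprayed on primary leaves 1 day before inoculation. Inoculum was 10⁶ conidia/mL in 0.05% Tween 20, followed by 24 h in a dew chamber at 28 °C. Lesions/cm² on secondary leaves counted at day 6. 6 plants/treatment, 3 replicates; Tween-only control.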

The test system of another experiment is Xanthomonas vesicatoria. As to the kind of experiment: Antibacterial activity against Xanthomonas vesicatoria assessed as inhibition of microbial growth by microtiter broth dilution method. It counts as functional. The method, boiled down: as §1
The test system of the next experiment is Ralstonia solanacearum. As to the kind of experiment: Antibacterial activity against Ralstonia solanacearum assessed as inhibition of microbial growth by microtiter broth dilution method. It counts as functional. The method, boiled down:
as §3

Experiment [5] concerns Pectobacterium carotovorum subsp. carotovorum. As to the kind of experiment: Antibacterial activity against Pectobacterium carotovorum subsp. carotovorum assessed as inhibition of microbial growth by microtiter broth dilution method. Format: functional. The method, boiled down: as §1

`O=C(O)C/C=C/c1ccccc1`: the MIC is 3 µg/mL in the experiment with Bacillus subtilis; above 100 µg/mL with Saccharomyces cerevisiae; above 100 µg/mL in the experiment on Candida albicans; 30 µg/mL in the experiment with Rhizoctonia solani; above 100 µg/mL in the experiment with Sclerotinia sclerotiorum; 0.5 µg/mL in the experiment on Globisporangium ultimum. Besides, the MIC with Phytophthora capsici is 30 µg/mL; in the experiment on Pyricularia grisea, 10 µg/mL; in experiment [1], above 100 µg/mL; in the experiment with Ilyonectria destructans, 30 µg/mL; in [2], 3 µg/mL; in the experiment with Botrytis cinerea it was above 100 µg/mL. Further, the minimum inhibitory concentration (MIC) in the experiment with Cladosporium cucumerinum is 30 µg/mL; with Alternaria mali, 30 µg/mL; in the experiment with Xanthomonas vesicatoria it was 10 µg/mL; in the experiment on Ralstonia solanacearum it was 0.5 µg/mL; in [5] it was 1 µg/mL. Further, the inhibition result in experiment [3] and in [4] was “Active” in each case.
Take `N#Cc1c(Cl)c(Cl)c(Cl)c(C#N)c1Cl`: the inhibition entry in experiment [3] is “Active”.

One may read the MIC as the lowest concentration that inhibits growth of the organism.
